Test results reported in ChEMBL document CHEMBL4706681, “New 2-Pyrazoline and Hydrazone Derivatives as Potent and Selective Monoamine Oxidase A Inhibitors” (J Med Chem, 2021).
Active and inactive are the calls of the source. No cut-off for these calls is given here.

Legend:
[1] = biological target: T1, Amine oxidase [flavin-containing] A (Homo sapiens, UniProt P21397); assay: Irreversible inhibition of human MAO-A assessed as residual enzyme activity at 4 fold IC50 incubated for 15 mins and measured 24 hrs post dialysis relative to control; details: 24.25 h, time 1455 min
T1 sequence (P21397 whole entry): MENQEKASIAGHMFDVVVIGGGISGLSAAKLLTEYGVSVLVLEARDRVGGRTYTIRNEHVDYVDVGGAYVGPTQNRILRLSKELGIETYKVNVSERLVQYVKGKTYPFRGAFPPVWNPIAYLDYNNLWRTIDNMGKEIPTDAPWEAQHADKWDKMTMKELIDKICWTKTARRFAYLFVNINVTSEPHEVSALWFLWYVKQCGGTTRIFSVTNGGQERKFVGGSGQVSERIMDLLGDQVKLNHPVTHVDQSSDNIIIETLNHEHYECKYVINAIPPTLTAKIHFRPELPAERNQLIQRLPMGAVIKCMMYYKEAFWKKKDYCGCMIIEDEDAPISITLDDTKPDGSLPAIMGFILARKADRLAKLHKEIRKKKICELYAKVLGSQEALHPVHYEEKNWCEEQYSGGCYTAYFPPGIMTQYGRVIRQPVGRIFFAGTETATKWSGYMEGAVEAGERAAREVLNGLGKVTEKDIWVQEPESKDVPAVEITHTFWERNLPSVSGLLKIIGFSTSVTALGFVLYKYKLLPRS
How it was run: (§1)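 Recombinant hMAO-A (1 U/mL) was preincubated with inhibitor for 15 min at 37 °C in 0.05 M potassium phosphate, pH 7.4, with 5% sucrose and 1% DMSO. It was then dialyzed at 4 °C against 100 mM potassium phosphate, pH 7.4, 5% sucrose (12 000 MWCO), with buffer replaced twice over 24 h. Dialyzed and undialyzed mixtures were assayed together for MAO-A activity, in triplicate; residual activity is given as mean ± SEM.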

[2] = biological target: T1, Amine oxidase [flavin-containing] A; assay: Irreversible inhibition of human MAO-A assessed as residual enzyme activity at 4 fold IC50 incubated for 15 mins and measured before dialysis relative to control; how it was run: as §1
[3] = Cytotoxicity against human HepG2 cells assessed as cell viability at 7.5 uM incubated for 2 hrs by MTT assay relative to control; type: cell-based; details: read-out: Activity
How it was run: (§2)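 HepG2 human hepatoma cells; viability read by MTT assay, with 0.1% DMSO as vehicle control. Viability given as % of control, mean ± SEM (n = 3); p < 0.05 taken as significant.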

[4] = Cytotoxicity against human HepG2 cells assessed as cell viability at 15 uM incubated for 2 hrs by MTT assay relative to control; type: cell-based; details: read-out: Activity; how it was run: as §2
[5] = Cytotoxicity against human HepG2 cells assessed as cell viability at 30 uM incubated for 2 hrs by MTT assay relative to control; type: cell-based; details: read-out: Activity; how it was run: as §2
[6] = biological target: T1, Amine oxidase [flavin-containing] A; assay: Reversible inhibition of human MAO-A assessed as residual enzyme activity at 4 fold IC50 incubated for 15 mins and measured before dialysis by dialysis method relative to control
How it was run: (§3)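 Dialysed (MWCO 12 000) at 4 °C for 24 h against 100 mM potassium phosphate pH 7.4, 5% sucrose, buffer changed twice. Dialysed and undialysed mixtures assayed together; residual activity from triplicates.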

[7] = biological target: T2, Amine oxidase [flavin-containing] B (Homo sapiens, UniProt P27338); assay: Inhibition of recombinant human MAO-B expressed in baculovirus infected BTI insect cells using p-tyramine as substrate incubated for 30 mins by Amplex red reagent based fluorescence analysis; type: cell-based
T2 sequence (P27338 whole entry): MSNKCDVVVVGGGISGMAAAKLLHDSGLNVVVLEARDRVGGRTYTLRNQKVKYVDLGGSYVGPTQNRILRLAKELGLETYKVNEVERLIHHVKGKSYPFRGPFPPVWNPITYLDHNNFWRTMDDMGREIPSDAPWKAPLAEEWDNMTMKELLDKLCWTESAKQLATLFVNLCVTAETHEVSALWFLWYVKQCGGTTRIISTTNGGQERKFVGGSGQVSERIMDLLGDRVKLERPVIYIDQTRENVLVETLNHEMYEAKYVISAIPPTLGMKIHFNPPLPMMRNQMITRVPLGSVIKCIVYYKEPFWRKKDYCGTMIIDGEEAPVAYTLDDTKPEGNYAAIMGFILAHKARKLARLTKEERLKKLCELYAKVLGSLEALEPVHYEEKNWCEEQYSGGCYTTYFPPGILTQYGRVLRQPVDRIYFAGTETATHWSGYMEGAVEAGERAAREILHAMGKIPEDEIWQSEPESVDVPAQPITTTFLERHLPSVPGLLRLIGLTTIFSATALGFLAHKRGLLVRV

Mus musculus [8] = assay: Antidepressant-like activity in CD1 mouse assessed as reduction in immobility time at 30 mg/kg, po administered via gavage as single dose measured after 1 hr by Porsolt-forced swim test; type: functional, organism-based
[9] = Effect on locomotor activity in CD1 mouse assessed as total distance traveled at 30 mg/kg, po administered via gavage for 7 days by open field test; type: ADME, organism-based; details: in vivo, 168 h, time 7 day
How it was run: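 Each mouse placed in the centre of a 50 × 50 × 30 cm black box and video-tracked; total distance travelled over 5 min; n = 8–10.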

[10] = biological target: T1, Amine oxidase [flavin-containing] A; assay: Inhibition of recombinant human MAO-A expressed in baculovirus infected BTI insect cells using p-tyramine as substrate incubated for 30 mins by Amplex red reagent based fluorescence analysis
Mus musculus [11] = assay: Antidepressant-like activity in CD1 mouse assessed as maximum efficacy at 20 mg/kg, po administered as subchronic dose gavage for 7 days and measured 1 h post last dose by Porsolt-forced swim test; type: functional, organism-based; details: time 7.0 day
How it was run: (§4)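 Male albino CD-1 mice (20–25 g), 12 h light/dark, food and water ad libitum. Dosed by oral gavage once daily for 7 days in 200 μL 0.5% CMC; vehicle-only controls. […] Forced swim test run 1 h after the last dose. Immobility scored every 60 s over 6 min; n = 8–12.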

[12] = biological target: T2, Amine oxidase [flavin-containing] B; assay: Reversible inhibition of human MAO-B assessed as residual enzyme activity at 4 fold IC50 incubated for 15 mins and measured before dialysis relative to control; how it was run: as §3
Mus musculus [13] = assay: Antidepressant-like activity in CD1 mouse assessed as reduction in immobility time at 30 mg/kg, po administered via gavage for 7 days and measured 1 h post last dose by Porsolt-forced swim test; type: functional, organism-based; details: time 7.0 day; how it was run: as §4
[14] = biological target: T1, Amine oxidase [flavin-containing] A; assay: Reversible inhibition of human MAO-A assessed as residual enzyme activity at 4 fold IC50 incubated for 15 mins and measured 24 hrs post dialysis by dialysis method relative to control; details: 24.25 h, time 1455 min; how it was run: as §3
[15] = biological target: T2, Amine oxidase [flavin-containing] B; assay: Reversible inhibition of human MAO-B assessed as residual enzyme activity at 4 fold IC50 incubated for 15 mins and measured 24 hrs post dialysis relative to control; details: 24.25 h, time 1455 min; how it was run: as §3
[16] = Ex vivo inhibition of MAOA in CD1 mouse brain homogenates assessed as MAOA level at 30 mg/kg, po administered as subchronic dose via gavage for 7 days and measured 1 hr post last dose by monoamine oxidase assay (reference value: 0.40 +/- 0.005 nmol/min/mg); type: functional; details: time 7 day
[17] = Ex vivo inhibition of MAOA in CD1 mouse brain homogenates assessed as inhibition of 5-HT deamination by measuring 5-HIAA metabolite levels by using at 30 mg/kg, po administered as subchronic dose via gavage for 7 days and measured 1 hr post last dose by HPLC analysis (reference value: 0.18 +/- 0.01 ug/g); type: functional; details: time 7 day
[18] = Ex vivo inhibition of MAOA in CD1 mouse brain homogenates assessed as MAOA level at 30 mg/kg, po administered as single acute dose via gavage and measured after 1 hr by monoamine oxidase assay (reference value: 0.40 +/- 0.012 nmol/min/mg); type: functional
[19] = Ex vivo inhibition of MAOA in CD1 mouse brain homogenates assessed as 5-HT levels at 30 mg/kg, po administered as single acute dose via gavage and measured after 1 hr by ELISA kit method (reference value: 0.80 +/- 0.006 ug/g); type: functional
[20] = Ex vivo inhibition of MAOA in CD1 mouse brain homogenates assessed as 5-HT levels at 30 mg/kg, po administered as subchronic dose via gavage for 7 days and measured 1 hr post last dose by ELISA kit method (reference value: 0.78 +/- 0.01 ug/g); type: functional; details: time 7 day
[21] = Ex vivo inhibition of MAOA in CD1 mouse brain homogenates assessed as assessed as inhibition of dopamine deamination by measuring DOPAC metabolite levels at 30 mg/kg, po administered as single acute dose via gavage and measured after 1 hr by HPLC analysis (reference value: 1.22 +/- 0.2 ug/g); type: functional
[22] = Selectivity index, ratio of Ki for inhibition of recombinant human MAO-A to Ki for inhibition of recombinant human MAO-B using p-tyramine as substrate
[23] = Ex vivo inhibition of MAOA in CD1 mouse brain homogenates assessed as assessed as inhibition of 5-HT deamination by measuring 5-HIAA metabolite levels at 30 mg/kg, po administered as single acute dose via gavage and measured after 1 hr by HPLC analysis (reference value: 0.28 +/- 0.011 ug/g); type: functional
[24] = Permeability of compound in PBS/EtOH buffer (70:30) at 25 ug/ml incubated for 16 hrs by UV plate reader based PAMPA-BBB
[25] = Ex vivo inhibition of MAOA in CD1 mouse brain homogenates assessed as dopamine levels at 30 mg/kg, po administered as single acute dose via gavage and measured after 1 hr by ELISA kit method (reference value: 7.08 +/- 0.58 ug/g); type: functional

Row | SMILES | viability at 2 h, 7.5 µM [3] | viability at 2 h, 15 µM [4] | viability at 2 h, 30 µM [5] | Activity [6] | Ki [7] | Activity (Mus musculus [8]) | Activity [9] | Ki [10] | Activity [12] | Activity (Mus musculus [13]) | Activity [14] | Activity [15] | other results
1 | C#CCN(C)[C@H](C)Cc1ccccc1 [SELEGILINE] | 90% | 87.2% | 84% | – | – | – | – | – | – | – | – | – | Activity [1]: 90.01%; Activity [2]: 89.96%
2 | COc1ccc(C(/C=C/c2cccc(OC)c2OC)=N/NC(=O)Cn2c(=O)oc3ccc(Cl)cc32)cc1 | 118% | 99.1% | 88.5% | 20.16% | 1850 µM | Active | Non-Toxic | 10 nM | 82.37% | Active | 93.57% | 95.21% | Activity (Mus musculus [11]): inactive
3 | COc1cccc(C2CC(c3ccccc3)=NN2C(=O)Cn2c(=O)oc3ccccc32)c1 (stereo not given) | 96.2% | 88.3% | 77.3% | 24.55% | 8.25 µM | inactive | Non-Toxic | 8 nM | 85% | Active | 91.74% | 92.25% | Activity [16]: 0.29 nmol/min/mg; Activity [17]: 0.24 µg/g; Activity [18]: 0.31 nmol/min/mg; Activity [19]: 0.88 µg/g; Activity [20]: 1.01 µg/g; Activity [21]: 1.23 µg/g; Ratio Ki [22]: 0.00097; Activity [23]: 0.32 µg/g; Papp at 16 h, 25 ug/ml [24]: 8.9 ×10⁻⁶ cm/s; Activity [25]: 7.08 µg/g
